As usually defined, the Km is the substrate concentration at which the rate is half of its maximum.

The test system of this experiment is Ach15909. Kind of experiment: HPLC of salidroside formed. The class given is biochemical, Astilbe chinensis. Particulars: 2 mM UDP-glucose, 0.05-2.0 mM tyrosol, 50 mM PB pH 8.0, 37 °C, 30 min. In a few lines: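 Recombinant A. chinensis UGT was expressed in E. coli Rosetta 2 (DE3), Ni-NTA purified with an imidazole gradient, exchanged into PBS pH 7.4, and quantified by BCA. Reactions were started by adding protein and quenched for C18 HPLC (0.1% formic acid water/acetonitrile gradient, 275 nm). Salidroside was quantified against an external standard curve, in triplicate, with kinetic parameters from non-linear fitting.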

As to `OCCc1ccc(O)cc1` [compound 1, tyrosol], the Km was determined as 740 ± 200 µM.
